Measurements pooled from the literature.
Observed: cell growth or viability

SMILES | cell line | assay | setting | CC50
COc1ccc(NC(=O)N2CCCCN3[C@H](COCCC(=O)O)[C@H](c4ccc(C#Cc5ccccc5)cc4)[C@@H]3C2)cc1 | HEK-293T |  |  | > 40 µM
O=C(O)CCCc1cc2cc(Cl)ccc2n1S(=O)(=O)c1ccc2ncsc2c1 | LX-2 | ATP luminescence | 48 h, serum-free | > 40 µM
CCOP(=O)(OCC)[C@@H]1C[C@@H](n2cc(Cn3ccc(=O)[nH]c3=O)nn2)ON1C (racemic) | human T-lymphocyte |  | 72 h | > 250 µM
Cc1ccc2oc(-c3cc(NC(=O)Cc4ccccc4)ccc3Cl)nc2c1 | Huh-7 | MTT | 24 h | > 400 µM
Cc1ccc(C(=O)CNc2nc(NS(=O)(=O)c3ccccc3)ncc2-c2nc3ccccc3s2)cc1 | BGM |  |  | 170 µg/mL
CO[C@H]1/C=C/O[C@@]2(C)Oc3c(C)c(O)c4c(O)c(c(/C=N/N5CCN(C)CC5)c(O)c4c3C2=O)NC(=O)/C(C)=C\C=C[C@H](C)[C@H](O)[C@@H](C)[C@@H](O)[C@@H](C)[C@H](OC(C)=O)[C@@H]1C | Huh-7 | MTT | 24 h | 304 µM
CCO[C@H](COc1ccc(C(F)(F)F)cc1)CSc1ccc(OCC(=O)O)c(C)c1 | LX-2 | ATP luminescence | 48 h, serum-free | > 50 µM
CCOP(=O)(OCC)[C@@H]1C[C@H](n2cc(Cn3ccc(NC(C)=O)nc3=O)nn2)ON1C (racemic) | human T-lymphocyte |  | 72 h | > 250 µM
CCOc1ccc(-c2nc(CNCCc3ccc(F)cc3)cs2)cc1 | Huh-7 | MTT | 24 h | 87.8 µM
O=C1O[C@H]2[C@@H]3OC(=O)c4cc(O)c(O)c(O)c4-c4c(O)c(O)c5oc(=O)c6c(c(O)c(O)c7oc(=O)c4c5c76)-c4c(cc(O)c(O)c4O)C(=O)OC[C@H]3OC(O)[C@@H]2OC(=O)c2cc(O)c(O)c(O)c2-c2c1cc(O)c(O)c2O (mixture of isomers) | Huh-7 | MTT |  | > 5000 µM
C[C@H](NC(=O)OCc1ccccc1)C(=O)Nc1ccc(C2S/C(=N\c3cccc(F)c3)N(Cc3ccco3)C2=O)cc1 (stereo partly drawn) | Huh-7 |  | 72 h, replicon | > 50 µM
O=c1oc2c(O)c(O)cc3c(=O)oc4c(O)c(O)cc1c4c23 | Huh-7 | MTT |  | > 5000 µM
Cc1cc(NCCc2ccccc2)nc(NC(=N)Nc2ccc(Cl)cc2)n1 | Huh-7 | MTT | 24 h | 15.2 µM
Cc1ccc(S(=O)(=O)Nc2ncc(-c3nc4ccccc4s3)c(N)n2)cc1 | BGM |  |  | 200 µg/mL
CCOP(=O)(OCC)[C@@H]1C[C@@H](n2cc(Cn3cnc4c(N)ncnc43)nn2)ON1C (racemic) | human T-lymphocyte |  | 72 h | > 250 µM
O=C(CNc1nc(NS(=O)(=O)c2ccccc2)ncc1-c1nc2ccccc2s1)c1ccc(Cl)cc1 | BGM |  |  | 220 µg/mL
CCOP(=O)(OCC)[C@@H]1C[C@H](n2cc(-c3ccc(F)cc3F)nn2)ON1C | human T-lymphocyte |  | 72 h | ≥ 250 µM
CO[C@H]1C[C@@H](C[C@H](C)[C@H]2CC(=O)[C@@H](C)/C=C(\C)[C@H](O)[C@H](OC)C(=O)[C@@H](C)C[C@@H](C)/C=C/C=C/C=C(\C)[C@H](OC)C[C@H]3CC[C@H](C)[C@](O)(O3)C(=O)C(=O)N3CCCC[C@@H]3C(=O)O2)CC[C@@H]1OCCO (racemic) | Huh-7 | MTT | 24 h | 15.9 µM
CCOP(=O)(OCC)[C@@H]1C[C@@H](n2cc(-c3ccccn3)nn2)ON1C (racemic) | human T-lymphocyte |  | 72 h | > 250 µM
NCCN(C(=O)c1ccc(Cl)cc1Cl)c1ccc(OCc2ccc(Cl)cc2)cc1 | Huh-7 | MTT | 24 h | 11.9 µM
CCOP(=O)(OCC)[C@@H]1C[C@H](n2cc(-c3cccc(F)c3)nn2)ON1C | human T-lymphocyte |  | 72 h | > 250 µM
Nc1nc(NS(=O)(=O)c2ccccc2)nc(-c2ccc(F)cc2)c1-c1nc2ccccc2s1 | BGM |  |  | 180 µg/mL
CC(C)OC(=O)C(C)(C)Oc1ccc(C(=O)c2ccc(Cl)cc2)cc1 | LX-2 | ATP luminescence | 48 h, serum-free | > 50 µM
CCOP(=O)(OCC)[C@@H]1C[C@H](n2cc(C(=O)OC)nn2)ON1C (relative stereo) | human T-lymphocyte |  | 72 h | > 250 µM
O=C(O)c1ccc(-n2nc(-c3ccccc3O)nc2-c2ccccc2O)cc1 | Huh-7 | MTT | 24 h | > 200 µM
CCOP(=O)(OCC)[C@@H]1C[C@H](n2cc(-c3nccn3C)nn2)ON1C | human T-lymphocyte |  | 72 h | > 250 µM
O=C(O)/C=C/C=C/c1cccc(Oc2cc(Cl)cc(Cl)c2)c1 | Huh-7 | MTT | 24 h | > 200 µM
